Measurements reported in PMC9730744 (ACS Omega, 2022).
Marks after values point to notes of the source that are not given here.

Assays:
rat synovial cells [1] = assay: LDH activity assay of synovial cells in vitro; format: cell-based; conditions: for LDH activity ± SD: 1 μM, supernatant of rat synovial cells, 48 h; for LDH content in the supernatant / damage to synovial cells (in words): compared with the normal group
In short: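 Log-phase rat synovial cells (2 × 10⁴/well) were cultured 48 h at 37 °C, 5% CO₂. They then received test compound at graded concentrations, methotrexate, or DMSO vehicle for 48 h. Plates were centrifuged 10 min, and supernatant LDH was assayed with a kit. Activity (U/L) = [(OD sample − OD control)/([…] − OD blank)] × 0.2 mM × 1000. Three independent experiments, each in triplicate.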

rat synovial cells [2] = assay: Morphology of rat synovial cells in vitro; format: cell-based; conditions: 1 μM, 48 h, Figure 3
In short: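 Synovial cells at 70–80% confluence were detached with 0.25% trypsin and seeded at 5000 cells/well in 24-well plates. Groups received test compound (1 μM), methotrexate (1 μM) or DMSO, with an untreated normal group. After 48 h culture, morphology was examined by cell imaging analysis.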

[3] = Acute toxicity test in mice; conditions: both, mouse, in vivo, po
In short: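 Single oral gavage of 0.4 mL test substance to SPF mice (18–22 g) after 1-week acclimatization at 22 ± 2 °C on a 12 h light/dark cycle. Mice were randomized into 10 groups, half male and half female, fasted 8 h before dosing and 2 h after. Mortality, death time and signs of poisoning were recorded over 14 days, and LD50 was taken as the acute toxicity measure.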

[4] = test system: CFA-induced arthritis in rats; assay: Complete Freund's adjuvant induced arthritis in rats; format: in vivo, rat; conditions: for IL-6 content in serum after treatment / TNF-α content in serum after treatment: high dose (100 mg·kg^–1·d^–1) and low dose (50 mg·kg^–1·d^–1); for IL-6 content in serum after treatment: Figure 4c; for TNF-α content in serum after treatment: Figure 4d; for change of paw volume before and after treatment: oral
In short: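 SPF adult rats (200 ± 20 g) were acclimatized 2 weeks at 22 ± 3 °C and 40–70% humidity. Arthritis was induced with 0.1 mL CFA injected 2 cm from the tail root; the normal group received saline. From day 14 after induction, rats were dosed orally at 50 or 100 mg·kg⁻¹·d⁻¹ daily for 14 days. Paw volume was measured by toe volume meter before induction and on dosing days 1 and 14.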

[5] = test system: TNF-α, IL-1β, and IL-6 in rat synovial cells; assay: Inflammatory cytokines in the rat synovial cell supernatant; format: cell-based; conditions: 1 μM, LPS 1 μg·mL^–1, compared with the LPS group, p < 0.01
In short: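 After 24 h they were stimulated with LPS (1 μg·mL⁻¹) for 24 h, then treated with test compound or methotrexate at 1 μM for 24 h. Supernatant was centrifuged at 3000 rpm for 15 min, and TNF-α, IL-1β and IL-6 were measured by ELISA. Three independent experiments, each in triplicate.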

[6] = test system: TLR4, MyD88, NF-κB, and IκB in rat synovial cells; assay: TLR4/NF-κB signaling pathway protein expression in rat synovial cells; format: cell-based; conditions: 1 μM, LPS 1 μg·mL^–1, compared with the LPS group, p < 0.01
In short: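 Synovial cells (5000/well) were cultured 24 h, stimulated with LPS (1 μg·mL⁻¹) for 24 h, then treated with test compound at 1 μM for 24 h. Cells were fixed in 4% fixative for 45 min, permeabilized with 0.25% Triton for 15 min and blocked with 5% BSA for 10 min. Rabbit anti-rat primaries (1:100 or 1:200) were applied overnight at 4 °C, then FITC goat anti-rabbit (1:400, 30 min, 37 °C) and DAPI (1:800). Read-out was mean fluorescence intensity.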

rat synovial cells [7] = conditions: read-out: IC50, growth of synovial cells; cited from earlier work
[8] = 50 mg·kg^–1·d^–1 for 14 days, Figure 4a

| SMILES | LDH activity ± SD (rat synovial cells [1]) | LDH content in the supernatant / damage to synovial cells (in words) (rat synovial cells [1]) | morphology of rat synovial cells (rat synovial cells [2]) | LD50 at 14 days [3] [mg/kg] | IL-6 content in serum after treatment [4] | TNF-α content in serum after treatment [4] | change of paw volume before and after treatment [4, 8] | content of IL-1β in the supernatant [5] | content of IL-6 in the supernatant [5] | content of TNF-α in the supernatant [5] | expression of MyD88 [6] | expression of NF-κB [6] | expression of TLR4 [6] | expression of the IκB protein [6] | IC50 (rat synovial cells [7]) [µM] | change of paw volume before and after treatment ([4]; 100 mg·kg^–1·d^–1 for 14 days, Figure 4b) |
| --- | --- | --- | --- | --- | --- | --- | --- | --- | --- | --- | --- | --- | --- | --- | --- | --- |
| O=C1C=C2CC[C@@H](C3CCC(=O)CC3)CC2C(=O)C1 (stereo partly drawn) [Compound 28, (7R)-7-(4-oxocyclohexyl)-6,7,8,8a-tetrahydronaphthalene-1, 3 (2H, 5H)-dione] | 375.29 ± 17.87 ^c U/L | little damage to synovial cells | significant concentration dependence on synovial cell injury | – | – | – | – | – | – | – | – | – | – | – | – | – |
| O=C1C=C2CC[C@@H](C(=O)O)CC2C(=O)C1 (stereo partly drawn) [Compound 21] | 297.79 ± 49.6 U/L | little damage to synovial cells | – | – | – | – | – | – | – | – | – | – | – | – | – | – |
| CCOC(=O)[C@@H]1CCC2=CC(=O)CC(=O)C2C1 (stereo partly drawn) [Compound 23] | 342.78 ± 22.74 ^c U/L | little damage to synovial cells | significant concentration dependence on synovial cell injury | 2307 ± 7.37 | – | – | – | – | – | – | – | – | – | – | – | – |
| O=C1C=C2CCC(F)(F)CC2C(=O)C1 (stereo not drawn) [Compound 36, 7,7-difluoro-6,7,8,8a-tetrahydronaphthalene-1,3 (2H, 5H)-dione] | 292.07 ± 31.56 U/L | little damage to synovial cells | significant concentration dependence on synovial cell injury | 2709 ± 8.63 | – | – | – | – | – | – | – | – | – | – | – | – |
| CN(Cc1cnc2nc(N)nc(N)c2n1)c1ccc(C(=O)N[C@@H](CCC(=O)O)C(=O)O)cc1 [methotrexate, reference compound] | 438.75 ± 11.50 ^c U/L | significantly increased | significantly damaged | 1368 ± 5.34 | basically at a low level | decreased | significant volume change | significantly decreased | significantly decreased | significantly decreased | significantly downregulated | significantly downregulated | significantly downregulated | significantly upregulated | – | – |
| CC(C)[C@H]1CC[C@]2(C)C(=O)CCC(=O)C=C12 [Dysodensiol K] | – | – | – | – | – | – | – | – | – | – | – | – | – | – | 11.8 ± 0.23 | – |
| CC(=O)N[C@@H]1CCC2=CC(=O)CC(=O)C2C1 (stereo partly drawn) [Compound 33] | 264.24 ± 27.71 U/L | little damage to synovial cells | – | – | – | – | – | – | – | – | – | – | – | – | – | – |
| O=C1C=C2CC[C@@H](O)CC2C(=O)C1 (stereo partly drawn) [Compound 32, (7R)-7-hydroxy-6,7,8,8a-tetrahydronaphthalene-1, 3 (2H, 5H)-dione] | 307.02 ± 30.86 ^c U/L | little damage to synovial cells | significant concentration dependence on synovial cell injury | 2658 ± 9.06 | basically at a low level | decreased | little change | significantly decreased | significantly decreased | significantly decreased | significantly downregulated | significantly downregulated | significantly downregulated | significantly upregulated | – | hardly changed |
